ChEMBL document CHEMBL4190320, “Clathrodin, hymenidin and oroidin, and their synthetic analogues as inhibitors of the voltage-gated potassium channels” (Eur J Med Chem, 2017)
Active and inactive are the calls of the source. The calls are words filed in the database; no cut-off is given here.

Tests used:
[1] = target: Potassium voltage-gated channel subfamily A member 1 (Rattus norvegicus) (UniProt P10499); assay: Inhibition of rat Kv1.1 expressed in Xenopus laevis oocytes at 1 uM at -90 mV holding potential by two-electrode voltage clamp assay relative to control; assay type: cell-based
[2] = target: Potassium voltage-gated channel subfamily A member 6 (Homo sapiens, UniProt P17658); assay: Inhibition of human Kv1.6 expressed in CHO cells at -80 mV holding potential by whole cell automated patch clamp method; assay type: cell-based
Summary of the method: (§1)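 Human channels stably expressed in CHO cells, dissociated with 0.05% trypsin-EDTA, held in serum-free medium and resuspended in extracellular solution just before recording. Whole-cell QPatch recordings used a -80 mV holding potential and 500 ms steps to +30 mV at 0.067 Hz. Series resistance was 80% compensated with P/n leak subtraction. After 0.1% DMSO vehicle, four escalating concentrations were applied cumulatively.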

[3] = target: Potassium voltage-gated channel subfamily A member 5 (Homo sapiens, UniProt P22460); assay: Inhibition of human Kv1.5 expressed in CHO cells at -80 mV holding potential by whole cell automated patch clamp method; assay type: cell-based
[4] = target: Potassium voltage-gated channel subfamily A member 1 (Homo sapiens, UniProt Q09470); assay: Inhibition of human Kv1.1 expressed in CHO cells at -80 mV holding potential by whole cell automated patch clamp method; assay type: cell-based; summary of the method: as §1
[5] = target: T1, Potassium voltage-gated channel subfamily A member 3 (Homo sapiens, UniProt P22001); assay: Inhibition of human Kv1.3 expressed in Xenopus laevis oocytes at -90 mV holding potential by two-electrode voltage clamp assay
Target sequence in this assay (P22001 whole entry, looked up): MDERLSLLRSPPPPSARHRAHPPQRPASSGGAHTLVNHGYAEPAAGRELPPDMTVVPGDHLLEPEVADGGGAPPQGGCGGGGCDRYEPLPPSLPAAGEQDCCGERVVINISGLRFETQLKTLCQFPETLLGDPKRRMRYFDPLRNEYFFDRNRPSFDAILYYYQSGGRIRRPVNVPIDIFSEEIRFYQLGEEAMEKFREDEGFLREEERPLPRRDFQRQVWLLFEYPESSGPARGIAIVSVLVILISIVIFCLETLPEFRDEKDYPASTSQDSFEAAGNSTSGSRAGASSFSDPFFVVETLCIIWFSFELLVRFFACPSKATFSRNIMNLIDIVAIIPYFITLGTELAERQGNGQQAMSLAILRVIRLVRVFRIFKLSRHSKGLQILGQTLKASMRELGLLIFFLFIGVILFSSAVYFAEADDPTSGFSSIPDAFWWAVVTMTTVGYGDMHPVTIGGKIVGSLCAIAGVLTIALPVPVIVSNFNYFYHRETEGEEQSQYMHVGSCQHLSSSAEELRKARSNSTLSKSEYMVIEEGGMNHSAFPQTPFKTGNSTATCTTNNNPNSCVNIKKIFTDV

[6] = target: Potassium voltage-gated channel subfamily A member 6 (Rattus norvegicus) (UniProt P17659); assay: Inhibition of rat Kv1.6 expressed in Xenopus laevis oocytes at 1 uM at -90 mV holding potential by two-electrode voltage clamp assay relative to control; assay type: cell-based
[7] = tested on: Potassium voltage-gated channel subfamily H member 1 (Homo sapiens); assay: Inhibition of human Kv10.1 expressed in Xenopus laevis oocytes at 1 uM at -90 mV holding potential by two-electrode voltage clamp assay relative to control
[8] = target: T1, Potassium voltage-gated channel subfamily A member 3; assay: Inhibition of human Kv1.3 expressed in CHO cells at -80 mV holding potential by whole cell automated patch clamp method; assay type: cell-based; summary of the method: as §1
Target sequence in this assay (P22001 whole entry): as the sequence (P22001 whole entry, looked up) above

[9] = target: Potassium voltage-gated channel subfamily A member 4 (Rattus norvegicus, UniProt P15385); assay: Inhibition of rat Kv1.4 expressed in Xenopus laevis oocytes at -90 mV holding potential by two-electrode voltage clamp assay; assay type: cell-based
Summary of the method: (§2)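 Stage V-VI Xenopus laevis oocytes were injected with 50 nL cRNA (1 ng/nL). Currents were recorded by two-electrode voltage clamp. IC50 values come from at least 3 independent experiments and are given as mean ± standard error.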

[10] = target: Potassium voltage-gated channel subfamily A member 2 (Rattus norvegicus) (UniProt P63142); assay: Inhibition of rat Kv1.2 expressed in Xenopus laevis oocytes at 1 uM at -90 mV holding potential by two-electrode voltage clamp assay relative to control; assay type: cell-based
[11] = target: Potassium voltage-gated channel subfamily A member 6 (Rattus norvegicus, UniProt P17659); assay: Inhibition of rat Kv1.6 expressed in Xenopus laevis oocytes at -90 mV holding potential by two-electrode voltage clamp assay; assay type: cell-based; summary of the method: as §2
[12] = target: T1, Potassium voltage-gated channel subfamily A member 3; assay: Inhibition of human Kv1.3 expressed in Xenopus laevis oocytes at 1 uM at -90 mV holding potential by two-electrode voltage clamp assay relative to control
[13] = target: Potassium voltage-gated channel subfamily A member 2 (Homo sapiens, UniProt P16389); assay: Inhibition of human Kv1.2 expressed in CHO cells at -80 mV holding potential by whole cell automated patch clamp method; assay type: cell-based; summary of the method: as §1
[14] = target: Potassium voltage-gated channel subfamily A member 4 (Rattus norvegicus) (UniProt P15385); assay: Inhibition of rat Kv1.4 expressed in Xenopus laevis oocytes at 1 uM at -90 mV holding potential by two-electrode voltage clamp assay relative to control; assay type: cell-based
[15] = target: Potassium voltage-gated channel subfamily A member 5 (Rattus norvegicus) (UniProt P19024); assay: Inhibition of rat Kv1.5 expressed in Xenopus laevis oocytes at 1 uM at -90 mV holding potential by two-electrode voltage clamp assay relative to control; assay type: cell-based
[16] = target: Potassium voltage-gated channel subfamily A member 4 (Homo sapiens, UniProt P22459); assay: Inhibition of human Kv1.4 expressed in CHO cells at -80 mV holding potential by whole cell automated patch clamp method; assay type: cell-based; summary of the method: as §1

Chain of Potassium voltage-gated channel subfamily A member 2 (Rattus norvegicus) (P63142 whole entry): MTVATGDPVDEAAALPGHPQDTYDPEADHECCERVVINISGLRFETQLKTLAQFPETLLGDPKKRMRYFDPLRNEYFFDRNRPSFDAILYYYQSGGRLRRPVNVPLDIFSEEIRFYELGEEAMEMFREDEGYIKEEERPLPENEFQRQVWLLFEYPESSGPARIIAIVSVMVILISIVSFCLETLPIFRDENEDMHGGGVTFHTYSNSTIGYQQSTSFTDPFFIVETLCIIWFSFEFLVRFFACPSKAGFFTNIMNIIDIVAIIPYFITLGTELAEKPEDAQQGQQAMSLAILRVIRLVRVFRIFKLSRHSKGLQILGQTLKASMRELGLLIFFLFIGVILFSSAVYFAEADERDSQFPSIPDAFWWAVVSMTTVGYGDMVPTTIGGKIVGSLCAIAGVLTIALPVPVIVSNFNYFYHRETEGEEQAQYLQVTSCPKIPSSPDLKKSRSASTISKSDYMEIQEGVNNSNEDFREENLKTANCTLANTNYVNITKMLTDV
Chain of Potassium voltage-gated channel subfamily A member 5 (Rattus norvegicus) (P19024 whole entry): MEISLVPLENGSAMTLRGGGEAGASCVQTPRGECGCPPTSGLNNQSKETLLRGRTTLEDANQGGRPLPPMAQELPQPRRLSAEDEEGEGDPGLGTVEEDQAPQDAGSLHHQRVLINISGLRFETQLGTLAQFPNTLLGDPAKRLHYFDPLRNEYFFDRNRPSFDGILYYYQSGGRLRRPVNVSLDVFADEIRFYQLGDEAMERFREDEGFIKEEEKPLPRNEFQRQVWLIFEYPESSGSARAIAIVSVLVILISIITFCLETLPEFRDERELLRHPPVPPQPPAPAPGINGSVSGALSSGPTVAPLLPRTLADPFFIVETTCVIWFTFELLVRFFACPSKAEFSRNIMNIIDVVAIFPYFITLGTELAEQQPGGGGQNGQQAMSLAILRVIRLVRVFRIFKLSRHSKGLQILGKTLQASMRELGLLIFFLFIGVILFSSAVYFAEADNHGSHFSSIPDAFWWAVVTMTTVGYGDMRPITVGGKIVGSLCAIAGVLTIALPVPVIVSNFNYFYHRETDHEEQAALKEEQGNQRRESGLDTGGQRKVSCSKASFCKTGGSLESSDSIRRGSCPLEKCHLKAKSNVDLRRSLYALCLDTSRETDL
Chain of Potassium voltage-gated channel subfamily A member 1 (Q09470 whole entry): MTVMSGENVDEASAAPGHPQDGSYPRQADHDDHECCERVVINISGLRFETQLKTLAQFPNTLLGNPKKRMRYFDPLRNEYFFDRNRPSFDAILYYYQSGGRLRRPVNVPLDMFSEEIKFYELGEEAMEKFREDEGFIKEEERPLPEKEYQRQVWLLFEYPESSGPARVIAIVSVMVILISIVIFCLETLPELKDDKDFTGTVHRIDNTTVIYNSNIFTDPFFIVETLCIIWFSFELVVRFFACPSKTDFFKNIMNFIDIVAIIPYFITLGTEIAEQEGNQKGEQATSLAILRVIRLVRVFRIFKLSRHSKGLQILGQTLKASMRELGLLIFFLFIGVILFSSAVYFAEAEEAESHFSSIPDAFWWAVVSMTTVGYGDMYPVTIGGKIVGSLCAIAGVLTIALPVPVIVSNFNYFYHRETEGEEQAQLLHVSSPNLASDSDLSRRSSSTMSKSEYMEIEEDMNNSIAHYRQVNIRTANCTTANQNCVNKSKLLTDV
Chain of Potassium voltage-gated channel subfamily A member 6 (Homo sapiens, UniProt P17658) (P17658 whole entry): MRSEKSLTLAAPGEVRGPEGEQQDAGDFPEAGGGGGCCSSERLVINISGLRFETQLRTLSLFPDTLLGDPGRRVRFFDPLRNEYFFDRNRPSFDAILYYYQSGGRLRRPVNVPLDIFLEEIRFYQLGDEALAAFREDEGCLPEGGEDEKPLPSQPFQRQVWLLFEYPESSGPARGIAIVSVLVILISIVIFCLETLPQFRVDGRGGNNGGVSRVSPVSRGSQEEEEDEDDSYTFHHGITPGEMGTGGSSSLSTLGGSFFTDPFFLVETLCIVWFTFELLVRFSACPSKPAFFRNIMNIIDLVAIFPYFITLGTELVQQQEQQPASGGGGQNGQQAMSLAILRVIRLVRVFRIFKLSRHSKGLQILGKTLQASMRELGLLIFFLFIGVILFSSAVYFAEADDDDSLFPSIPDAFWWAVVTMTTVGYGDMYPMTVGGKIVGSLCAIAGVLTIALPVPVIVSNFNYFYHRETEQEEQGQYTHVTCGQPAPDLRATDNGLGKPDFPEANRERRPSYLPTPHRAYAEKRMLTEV
Chain of Potassium voltage-gated channel subfamily A member 2 (P16389 whole entry): as the sequence (P63142 whole entry) above, with V9A, G198S, D355E counted along it
Chain of Potassium voltage-gated channel subfamily A member 4 (Rattus norvegicus, UniProt P15385) (P15385 whole entry): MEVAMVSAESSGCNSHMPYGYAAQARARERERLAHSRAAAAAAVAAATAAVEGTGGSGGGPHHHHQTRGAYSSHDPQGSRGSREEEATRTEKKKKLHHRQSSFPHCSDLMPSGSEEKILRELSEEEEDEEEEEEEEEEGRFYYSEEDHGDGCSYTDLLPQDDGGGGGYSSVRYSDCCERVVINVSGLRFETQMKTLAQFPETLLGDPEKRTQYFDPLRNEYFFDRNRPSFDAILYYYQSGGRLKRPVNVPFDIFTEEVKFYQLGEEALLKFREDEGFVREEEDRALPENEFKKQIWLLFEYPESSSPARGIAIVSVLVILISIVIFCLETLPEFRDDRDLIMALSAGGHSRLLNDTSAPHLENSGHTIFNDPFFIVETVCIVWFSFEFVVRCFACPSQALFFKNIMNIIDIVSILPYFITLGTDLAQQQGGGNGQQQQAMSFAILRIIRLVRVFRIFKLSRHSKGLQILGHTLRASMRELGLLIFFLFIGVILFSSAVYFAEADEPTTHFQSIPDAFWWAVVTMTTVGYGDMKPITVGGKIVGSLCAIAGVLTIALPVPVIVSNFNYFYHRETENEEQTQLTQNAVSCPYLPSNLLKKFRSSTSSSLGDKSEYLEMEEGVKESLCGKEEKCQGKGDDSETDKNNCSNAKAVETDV
Chain of Potassium voltage-gated channel subfamily A member 1 (Rattus norvegicus) (P10499 whole entry): as the sequence (Q09470 whole entry) above, with V9A, V202I, N213T, M449I, V471A, A476G, T480A, A481T, N482D counted along it

| Structure (SMILES) | inhibition [1] | IC50 [2] [µM] | IC50 [3] [µM] | IC50 [4] [µM] | IC50 [5] [µM] | inhibition [6] | inhibition [7] | IC50 [8] [µM] | IC50 [9] [µM] | inhibition [10] | IC50 [11] [µM] | inhibition [12] | IC50 [13] [µM] | inhibition [14] | inhibition [15] | IC50 [16] [µM] |
| --- | --- | --- | --- | --- | --- | --- | --- | --- | --- | --- | --- | --- | --- | --- | --- | --- |
| Cc1[nH]c(C(=O)NC/C=C/c2c[nH]c(N)n2)cc1Br | inactive | 11 | > 30 | > 30 | > 10 | 63% | inactive | 25 | 0.38 | inactive | 9.8 | inactive | > 30 | 46% | inactive | 12 |
| Nc1nc(/C=C/CNC(=O)c2cccnc2)c[nH]1 | inactive |  |  |  |  | inactive | inactive | > 30 |  | inactive |  | inactive |  | inactive | inactive |  |
| COc1ccc2[nH]c(C(=O)NC/C=C/c3c[nH]c(N)n3)cc2c1 | inactive |  |  |  |  | inactive | inactive | > 30 |  | inactive |  | inactive |  | inactive | inactive |  |
| Nc1nc(/C=C/CNC(=O)c2cc3cc(F)ccc3[nH]2)c[nH]1 | inactive | 7.9 | > 30 | > 30 |  | inactive | inactive | 14 |  | inactive |  | 28% | > 30 | inactive | inactive | 8.8 |
| Nc1nc(/C=C/CNC(=O)C2CCNCC2)c[nH]1 | 22% |  |  |  |  | inactive | inactive | > 30 |  | inactive |  | 28% |  | inactive | inactive |  |
| CC(C)(C)OC(=O)N1CCC(C(=O)NC/C=C/c2c[nH]c(N)n2)CC1 | inactive |  |  |  |  | inactive | inactive | > 30 |  | inactive |  | inactive |  | inactive | inactive |  |
| Nc1nc(/C=C/CNC(=O)c2cc3ccccc3[nH]2)c[nH]1 | inactive | 14 | > 30 | > 30 |  | 42% | inactive | 21 |  | inactive |  | inactive | > 30 | inactive | inactive | 13 |
| Cc1[nH]c(C(=O)NC/C=C/c2c[nH]c(N)n2)c(Br)c1Br | inactive | 29 | > 30 | > 30 | > 10 | 41% | inactive | 17 | 0.23 | inactive | > 10 | inactive | > 30 | 33% | inactive | 12 |

Other lines, results leading:

| inhibition [1] | IC50 [2] [µM] | IC50 [3] [µM] | IC50 [4] [µM] | IC50 [5] [µM] | inhibition [6] | inhibition [7] | IC50 [8] [µM] | IC50 [9] [µM] | inhibition [10] | IC50 [11] [µM] | inhibition [12] | IC50 [13] [µM] | inhibition [14] | inhibition [15] | IC50 [16] [µM] | Structure (SMILES) |
| --- | --- | --- | --- | --- | --- | --- | --- | --- | --- | --- | --- | --- | --- | --- | --- | --- |
| inactive |  |  |  |  | inactive | inactive | > 30 |  | inactive |  | inactive |  | inactive | inactive |  | Nc1nc(CCCNC(=O)C2Cc3ccccc3N2)c[nH]1 (stereo not given) |
| inactive | 1.6 | 6.1 | > 30 | > 10 | inactive | inactive | 1.4 | 0.6 | inactive | 0.17 | inactive | > 30 | 90% | 62% | 1.5 | Nc1nc(/C=C/CNC(=O)c2cc(Cl)c(Cl)[nH]2)c[nH]1 |
| inactive | 4.9 | 16 | > 30 | 0.82 | inactive | inactive | 4.7 | 5.7 | 10% | > 10 | 58% | > 30 | 32% | inactive | 2.1 | Nc1ncc(/C=C/CNC(=O)c2cc(Br)c(Br)[nH]2)[nH]1 [OROIDIN] |
| inactive | 3.7 | 7.6 | > 30 |  | 22% | inactive | 2.5 |  | inactive |  | 32% | > 30 | 11% | 10% | 5.3 | Nc1nc(/C=C/CNC(=O)c2cc(Br)c[nH]2)c[nH]1 |
|  | 0.13 | 0.088 | 0.25 |  |  |  |  |  |  |  |  | 0.45 |  |  | 0.17 | O=c1ccc2c(OCCCCOc3ccccc3)c3ccoc3cc2o1 |
| inactive | 24 | > 30 | > 30 |  | inactive | inactive | 9 |  | inactive |  | inactive | > 30 | inactive | inactive | 17 | Nc1nc(/C=C/CNC(=O)c2cc3cc(Cl)ccc3[nH]2)c[nH]1 |
| inactive | > 30 | > 30 | > 30 |  | inactive | inactive | > 30 |  | inactive |  | inactive | > 30 | inactive | inactive | > 30 | Nc1ncc(/C=C/CNC(=O)c2ccc[nH]2)[nH]1 [CLATHRODIN] |
| inactive |  |  |  |  | inactive | inactive |  |  | inactive |  | inactive |  | inactive | inactive |  | Nc1nc(CCCNC(=O)c2cc3ccccc3[nH]2)c[nH]1 |
| 68% | 17 | > 30 | > 30 | > 10 | inactive | inactive | 25 | 0.73 | inactive | > 10 | inactive | > 30 | 71% | 72% | 15 | Cc1[nH]c(C(=O)NC/C=C/c2c[nH]c(N)n2)cc1Cl |
| inactive |  |  |  |  | inactive | inactive | > 30 |  | inactive |  | inactive |  | inactive | inactive |  | Nc1nc(CCCNC(=O)c2cc(Br)c(Br)[nH]2)c[nH]1 |
